In this test the test system is HT-29. The experiment in a line: Inhibition of side population in human HT-29 cells at 100 uM after 90 mins using vybrant dyecycle violet staining by FACS analysis. Particulars: HT-29, 1.5 h. It counts as functional. In a few lines: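 HT-29 cells were stained in medium with Vybrant DyeCycle Violet for 90 min at 37 °C, centrifuged and washed with medium. Side-population cells were identified by flow cytometry histograms. The reference control was verapamil, which blocks the transporter responsible for dye exclusion. Results are % side-population inhibition ± SD.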

Consider `COc1ccc(CCN(C)CCCC(C#N)(c2ccc(OC)c(OC)c2)C(C)C)cc1OC` (stereo unspecified), for which at 100 µM the inhibition was 95%.

The values above are taken from ChEMBL document CHEMBL3085637, “Synthesis and anticancer potential of certain novel 2-oxo-N'-(2-oxoindolin-3-ylidene)-2H-chromene-3-carbohydrazides” (Eur J Med Chem, 2013).
